# Results reported in PubChem BioAssay.
# Calls of active or inactive are those of the source.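 Rule for the calls, unless noted: active = viability at or under a set limit in both replicates, limit being median viability minus 3 SD (cut at about 48% in these data, passing the limit was not always enough); inconclusive = at or under the limit in just one replicate; inactive = at or above the limit in both replicates.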
# How the values were obtained:
# [1] = reduced viability of SK-BR-3 breast cancer cells – cell-based, 24 h, human, pilot screen (AID 572;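 active = viability at or below 10% of carrier control in both of two separate runs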;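 note: compound exposure lasted between 18 and 24 h rather than exactly 24 h; 100% = carrier-treated control wells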); conditions: SK-BR-3 viability, CellTiter-Glo luminescence, at 10 µM, stronger effect = lower value
# [2] = HUVEC growth inhibition – cell-based, human, primary screen (AID 575;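 active = viability at or below 30% in both replicate assays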;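 note: 100% = median of untreated cell wells with 0.1% DMSO on each plate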); conditions: HUVEC proliferation, CellTiter-Glo luminescence, 72 h; at 10 µM; stronger effect = lower value
# How it was run: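 Assay system: Primary human umbilical vein endothelial cells | Quantity: 1250 cells per well | Medium: Supplemented EBM, 2% fetal bovine serum | Detection: CellTiter-Glo luminescence measuring cellular ATP | Read-out: % viability vs DMSO wells | Plate: Collagen-coated 384-well format | Times: 72 h exposure, 37 °C, 5% CO2, 30 min RT equilibration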
# [3] = H69AR cell proliferation blockers – human, duplicate replicates, primary screen (AID 580); conditions: H69AR lung tumor cells viability, ATP luminescence, 72 h; at 10 µM; stronger effect = lower value;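 note: 100% = mean luminescence of untreated wells and 0% = no signal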
# [4] = MRP1 drug-resistance reversers in H69AR cells – cell-based, doxorubicin co-treatment, pilot screen (AID 601;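 active = viability loss from added drug above about 55%, and viability with drug at most 40%, in both replicates, limit read from the data, passing the limit was not always enough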); conditions: CellTiter-Glo, 72 h, at 10 µM; for differential viability (reversal): stronger effect = higher value
# [5] = yeast transport mutant growth inhibition pilot in 384-well plates, post-Golgi transport modulator project (AID 636; in the data active = inhibition above about 31%); conditions: absorbance 615 nm, about 18 h, stronger effect = higher value
# [6] = growth suppression of yeast trafficking mutant, preliminary HTS, modulators of trafficking downstream of Golgi apparatus project, 1536-format plate, OD 615 nm (AID 637; in the data active = inhibition above about 30%); conditions: yeast transport mutant growth, absorbance 615 nm, 18 h; stronger effect = higher value
# [7] = H69AR cells + 2 uM doxorubicin, measured here: viability with 2 uM doxorubicin, stronger effect = lower value
# [8] = H69AR cells, compound alone cytotoxicity
Compound,viability [1],viability [2],viability [3],differential viability (reversal) ([4]; H69AR cells + 2 uM doxorubicin),"viability [4, 7]","viability [4, 8]",inhibition [5],inhibition [6]
Cc1c(C)[n+](=O)c2c(n1[O-])CCCCC2,89% (inactive),93.5% (inactive),96% (inactive),9.67% (inactive),86.3%,96%,-1.43% (inactive),-2.3% (inactive)
COc1cc(NC(=O)Nc2cccc(C(C)=O)c2)cc(OC)c1OC,109% (inactive),102% (inactive),92.4% (inactive),4.83% (inactive),87.6%,92.4%,-8.36% (inactive),-0.18% (inactive)
O=C(O)CCc1ccc(-c2ccc(F)cc2)n1CCC(=O)O,71% (inactive),104% (inactive),98.5% (inactive),-9.11% (inactive),108%,98.5%,-7.53% (inactive),3.45% (inactive)
COc1ccc(NC(=O)CSc2ccccn2)cc1OC,87% (inactive),97.3% (inactive),95.1% (inactive),20.2% (inactive),74.9%,95.1%,2% (inactive),1.82% (inactive)
OC(CCCN1CCC(O)(c2ccc(Cl)cc2)CC1)c1ccc(F)cc1 (stereo unspecified),89% (inactive),73.1% (inactive),66.1% (inactive),-6.19% (inactive),72.3%,66.1%,2.47% (inactive),4.5% (inactive)
CC(=O)OCC(=O)[C@@]1(O)CC[C@H]2[C@@H]3CCC4=CC(=O)CC[C@]4(C)[C@H]3[C@@H](O)C[C@@]21C,101% (inactive),74.1% (inactive),100% (inactive),2.38% (inactive),97.7%,100%,-4.29% (inactive),-1.17% (inactive)
O=C(CN1C(=O)CC(c2ccco2)Sc2ccccc21)Nc1ccc2c(c1)OCCO2 (stereo unspecified),130% (inactive),99% (inactive),76.9% (inactive),1.83% (inactive),75.1%,76.9%,-2.76% (inactive),-0.16% (inactive)
O=C(CN1C(=O)COc2ccccc21)N(Cc1cccnc1)Cc1ccccc1F,78% (inactive),96.6% (inactive),83.5% (inactive),8.57% (inactive),74.9%,83.5%,-2.97% (inactive),0.55% (inactive)
CC(NC(=O)NC12CC3CC(CC(C3)C1)C2)C1CCCO1 (stereo unspecified),80% (inactive),103% (inactive),103% (inactive),10.1% (inactive),93.4%,103%,-3.7% (inactive),1.27% (inactive)
Oc1c(I)cc(I)c2cccnc12,61% (inactive),71.3% (inactive),84.6% (inactive),-6.25% (inactive),90.9%,84.6%,-2.73% (inactive),1% (inactive)
COc1ccccc1N1CCN(CC(O)COc2cccc3ccccc23)CC1 (stereo unspecified),83% (inactive),74.9% (inactive),77.4% (inactive),-13.3% (inactive),90.7%,77.4%,-1.3% (inactive),-1.5% (inactive)
CCc1cccc(NC(=O)CN(C)S(=O)(=O)c2cccc3nsnc23)c1,92% (inactive),90.3% (inactive),91.8% (inactive),7.68% (inactive),84.1%,91.8%,-5.68% (inactive),-2.55% (inactive)
N#Cc1c(N)n(CCOC(=O)c2cccc(Br)c2)c2nc3ccccc3nc12,111% (inactive),75.6% (inactive),96.4% (inactive),3.64% (inactive),92.8%,96.4%,-10.1% (inactive),3.55% (inactive)
CCOC(=O)C1CCN(CC(=O)c2c(C)[nH]c3ccccc23)CC1,100% (inactive),112% (inactive),92.6% (inactive),0.74% (inactive),91.9%,92.6%,-0.67% (inactive),-2.73% (inactive)
CN(C(=O)Cn1c(=O)n(CCCCC(=O)NC2CCCC2)c(=O)c2ccccc21)C1CCCCC1,106% (inactive),63.2% (inactive),93% (inactive),12.2% (inactive),80.9%,93%,-2.73% (inactive),5.08% (inactive)
Cc1oc(-c2ccc(Cl)cc2)cc1-c1nn2c(-c3ccoc3C)nnc2s1,86% (inactive),75.3% (inactive),83.7% (inactive),-12% (inactive),95.7%,83.7%,18.9% (inactive),3.06% (inactive)
CCn1c(SCC(=O)Nc2ccc3c(c2)OCO3)nnc1-c1ccccc1O,96% (inactive),92% (inactive),101% (inactive),13.5% (inactive),87.2%,101%,-1.69% (inactive),-0.33% (inactive)
CCOC(=O)n1c(=O)oc2cc(S(=O)(=O)N3CCCCC3)ccc21,97% (inactive),112% (inactive),90.2% (inactive),-0.62% (inactive),90.8%,90.2%,-4.27% (inactive),-2.91% (inactive)
Cc1ccc(CC2SC(=O)NC2=O)cc1Cl (stereo unspecified),107% (inactive),75.8% (inactive),92.7% (inactive),4.26% (inactive),88.4%,92.7%,3.42% (inactive),-2.26% (inactive)

Compound,viability [1],viability [2],viability [3],differential viability (reversal) ([4]; H69AR cells + 2 uM doxorubicin),"viability [4, 7]","viability [4, 8]",inhibition [5],inhibition [6]
COc1ccc(C)cc1C(=O)CCC(=O)Nc1ccccc1N1CCOCC1,90% (inactive),54% (inactive),1.36% (active),-1.5% (inactive),2.85%,1.36%,-6.27% (inactive),1.31% (inactive)
COC(=O)c1ccc(COC(=O)c2c(C)nn(Cc3ccccc3Cl)c2Cl)o1,69% (inactive),94.6% (inactive),86.2% (inactive),4.08% (inactive),82.1%,86.2%,-4.38% (inactive),3.82% (inactive)
COc1ccc(OC)c(NC(=O)C2C3CC4OC(=O)C2C4C3)c1 (stereo unspecified),103% (inactive),102% (inactive),98.3% (inactive),8.29% (inactive),90%,98.3%,-6.89% (inactive),-4% (inactive)
CCC[C@@H]1C[C@@H](C(=O)N[C@H]([C@@H](C)O)[C@H]2O[C@H](SC)[C@H](O)[C@@H](O)C2O)N(C)C1 (stereo partly specified),128% (inactive),94.7% (inactive),89.7% (inactive),9.67% (inactive),80%,89.7%,0.52% (inactive),15.7% (inactive)
O=C(NCc1ccccc1)C1CCCN(S(=O)(=O)c2cccnc2)C1 (stereo unspecified),92% (inactive),95.5% (inactive),99% (inactive),6.21% (inactive),92.8%,99%,-4.66% (inactive),-3.81% (inactive)
COc1cccc2c(=O)cc(C)n(CC(=O)Nc3ccc(C)c(C)c3)c12,105% (inactive),84.5% (inactive),95.5% (inactive),13.4% (inactive),82.1%,95.5%,-8.4% (inactive),-2.91% (inactive)
CSc1oc(-c2ccccc2)nc1S(=O)(=O)c1ccc(F)cc1,92% (inactive),73.2% (inactive),82.6% (inactive),0.495% (inactive),82.1%,82.6%,-6.3% (inactive),-1.61% (inactive)
CCOC(=O)c1ccc(NS(=O)(=O)c2ccc3c(c2)CCCN3C(C)=O)cc1,118% (inactive),104% (inactive),89.8% (inactive),-8.91% (inactive),98.7%,89.8%,0.91% (inactive),-0.16% (inactive)
COc1ccc(C(NC(C)=O)c2ccc3cccnc3c2O)c(OC)c1 (stereo unspecified),65% (inactive),3.65% (active),23% (active),-22.1% (inactive),45.1%,23%,-6.4% (inactive),1.09% (inactive)
CSc1c(CC(=O)NCCO)n(C)c2ccccc12,108% (inactive),111% (inactive),102% (inactive),9.3% (inactive),93.1%,102%,-4.13% (inactive),0.91% (inactive)
Cc1ccc(F)cc1NC(=O)C1CCCN(c2ncccn2)C1 (stereo unspecified),100% (inactive),104% (inactive),88.7% (inactive),-1.88% (inactive),90.6%,88.7%,-6.8% (inactive),-2.91% (inactive)
O=C(NCCCN1CCN(c2cccc(Cl)c2)CC1)c1ccc(N2CCCC2=O)cc1,69% (inactive),76.1% (inactive),89.1% (inactive),-5.41% (inactive),94.5%,89.1%,-1.1% (inactive),4.91% (inactive)
Cc1nc2sccn2c(=O)c1CCN1CCC(=C(c2ccccc2)c2ccc(F)cc2)CC1,160% (inactive),3.02% (active),81.9% (inactive),-12.5% (inactive),94.5%,81.9%,-0.13% (inactive),24.5% (inactive)
O=C1C2CC=C(Cl)CC2C(=O)N1CNc1ccccn1 (stereo unspecified),112% (inactive),108% (inactive),98.8% (inactive),-6.09% (inactive),105%,98.8%,-2.05% (inactive),5.65% (inactive)
O=C(NC1CCS(=O)(=O)C1)OC1CCCCC1 (stereo unspecified),75% (inactive),111% (inactive),93.4% (inactive),-10.9% (inactive),104%,93.4%,-0.82% (inactive),1.82% (inactive)
COC(=O)CCC(=O)Nc1ccc(S(=O)(=O)N2CCCCCC2)cc1,103% (inactive),99.2% (inactive),100% (inactive),1.32% (inactive),98.8%,100%,-1.69% (inactive),1.15% (inactive)
O=C(O)C(c1ccccc1)N1CCCC1 (stereo unspecified),106% (inactive),102% (inactive),95.9% (inactive),16.4% (inactive),79.5%,95.9%,-5.6% (inactive),-3.64% (inactive)
CN1C(=O)c2c(sc3c2CCCC3)NC1c1ccccc1O (stereo unspecified),72% (inactive),68.7% (inactive),93.2% (inactive),-2.01% (inactive),95.2%,93.2%,-3.97% (inactive),-0.81% (inactive)
